Source: ChEMBL document CHEMBL3763021 (Eur J Med Chem, 2016)

Key:
LS174T [1] = assay: Antitumor activity against human LS174T cells xenografted in BALB/C mouse assessed as tumor weight inhibition at 75 mg/kg, bid administered for 10 days measured twice per week; type: functional; conditions: 240 h, read-out: TGI
Summary of the method: (§1)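 Male BALB/c nude mice, 18–20 g, kept under SPF conditions. LS-174T cells at 2.5×10^7 cells/mL were injected s.c. into the right flank, and tumors were grown to about 100 mm3. Mice were randomized, n=6 treated and n=9 vehicle. Oral dosing ran qd or bid for 10 days; vehicle controls got the same volume of solvent. Tumor volume = length×width²/2, measured twice weekly. IR = (control − treated)/control for tumor weight or volume at day 10.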

[2] = Inhibition of Sonic-induced hedgehog signalling in mouse NIH3T3 cells after 48 hrs by Gli-luciferase reporter assay; type: cell-based; conditions: NIH3T3, 48 h
Summary of the method: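 NIH3T3 cells stably carrying a Gli-luciferase reporter were kept in DMEM with 10% FBS and 1 µg/mL puromycin, then seeded at 2×10^4 cells/well overnight at 37 °C. Compounds at 0.05–300 nM (8 concentrations) were added in medium with 0.5% FBS and 0.7 µg/mL Sonic Hh agonist, n=4 wells, for 48 h. Readout was the Firefly/Renilla luciferase ratio in lysates.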

[3] = Cmax in Sprague-Dawley rat at 1 mg/kg, iv by LC/MS/MS analysis; type: ADME, organism-based; parameters: dose 1 mg/kg, route intravenous; conditions: in vivo
Summary of the method: (§2)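 Male SD rats, 180–240 g, 3 per compound; single dose of 1 mg/kg iv or 5 mg/kg po, dosing volume 5 mL/kg. Blood was sampled from 2 min to 24 h and centrifuged at 4 °C. Plasma underwent protein precipitation, then LC/MS/MS in SRM mode with an internal standard. Parameters were derived by noncompartmental analysis.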

[4] = Cmax in Sprague-Dawley rat at 5 mg/kg, po by LC/MS/MS analysis; type: ADME, organism-based; parameters: dose 5 mg/kg, route oral; conditions: in vivo; summary of the method: as §2
[5] = AUC (0 to t) in Sprague-Dawley rat at 1 mg/kg, iv by LC/MS/MS analysis; type: ADME, organism-based; conditions: in vivo
Summary of the method: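 Male SD rats, 3 per compound, 180–240 g, single iv dose at 1 mg/kg, dosing volume 5 mL/kg. Blood sampled at 2, 5, 15, 30 min and 1, 2, 4, 6, 8, 10, 24 h, then centrifuged at 4 °C. Plasma protein-precipitated and analysed by LC/MS/MS in SRM mode with internal standard. AUC(0-t) obtained by noncompartmental analysis.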

[6] = AUC (0 to t) in Sprague-Dawley rat at 5 mg/kg, po by LC/MS/MS analysis; type: ADME, organism-based; conditions: in vivo; summary of the method: as §2
[7] = Apparent volume of distribution in Sprague-Dawley rat at 1 mg/kg, iv by LC/MS/MS analysis; conditions: in vivo
Rattus norvegicus = assay: Apparent volume of distribution in Sprague-Dawley rat at 5 mg/kg, po by LC/MS/MS analysis; conditions: in vivo
[8] = Clearance in Sprague-Dawley rat at 1 mg/kg, iv by LC/MS/MS analysis; type: ADME, organism-based; conditions: in vivo; summary of the method: as §2
[9] = Clearance in Sprague-Dawley rat at 5 mg/kg, po by LC/MS/MS analysis; type: ADME, organism-based; conditions: in vivo; summary of the method: as §2
[10] = Mean resident time (0 to t) in Sprague-Dawley rat at 1 mg/kg, iv by LC/MS/MS analysis; type: ADME, organism-based; conditions: in vivo; summary of the method: as §2
[11] = Mean resident time (0 to t) in Sprague-Dawley rat at 5 mg/kg, po by LC/MS/MS analysis; type: ADME, organism-based; conditions: in vivo; summary of the method: as §2
[12] = Half life in Sprague-Dawley rat at 1 mg/kg, iv by LC/MS/MS analysis; type: ADME, organism-based; conditions: in vivo; summary of the method: as §2
[13] = Half life in Sprague-Dawley rat at 5 mg/kg, po by LC/MS/MS analysis; type: ADME, organism-based; conditions: in vivo; summary of the method: as §2
[14] = Oral bioavailability in Sprague-Dawley rat at 5 mg/kg; type: ADME, organism-based; conditions: in vivo; summary of the method: as §2
LS174T [15] = assay: Antiproliferative activity against human LS174T cells after 72 hrs by CellTiter-Glo luminescent cell viability assay; type: functional, cell-based
Summary of the method: (§3)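 Cells were grown in DMEM with 10% FBS, seeded at a density suited to each line, and left 24 h at 37 °C. Compounds were prepared in DMSO, diluted in medium over a concentration series starting at 100 µM, and applied for 72 h. CellTiter-Glo reagent was added for 30 min at room temperature before reading luminescence. IC50 came from four-parameter curve fitting.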

[16] = Antiproliferative activity against human PC3 cells after 72 hrs by CellTiter-Glo luminescent cell viability assay; type: functional, cell-based; conditions: PC-3, 72 h; summary of the method: as §3
[17] = Antiproliferative activity against human BxPC3 cells after 72 hrs by CellTiter-Glo luminescent cell viability assay; type: functional, cell-based; conditions: BXPC-3, 72 h; summary of the method: as §3
LS174T [18] = assay: Antitumor activity against human LS174T cells xenografted in BALB/C mouse assessed as tumor weight inhibition at 18.75 mg/kg, bid administered for 10 days measured twice per week; type: functional; conditions: 240 h, read-out: TGI; summary of the method: as §1
LS174T [19] = assay: Antitumor activity against human LS174T cells xenografted in BALB/C mouse assessed as tumor weight inhibition at 37.5 mg/kg, bid administered for 10 days measured twice per week; type: functional; conditions: 240 h, read-out: TGI; summary of the method: as §1
Mus musculus [20] = assay: Toxicity in BALB/C mouse xenografted with human LS174T cells assessed as mortality at 18.75 to 75 mg/kg, bid administered for 10 days; type: organism-based; conditions: in vivo, 240 h
Summary of the method: (§4)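 Male BALB/C nude mice (18–20 g) kept under SPF conditions. LS-174T cells at 2.5×10^7 cells/mL injected subcutaneously into the right flank. Once tumors reached about 100 mm3, mice were randomized to groups of 6 (vehicle group n = 9) and dosed orally once or twice daily for 10 days. Controls received solvent. Body weight and tumor volume were measured twice weekly and deaths recorded.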

Mus musculus [21] = assay: Toxicity in BALB/C mouse xenografted with human LS174T cells assessed as loss of body weight at 18.75 to 75 mg/kg, bid administered for 10 days measured twice per week; type: organism-based; conditions: in vivo, 240 h; summary of the method: as §4
LS174T [22] = assay: Antitumor activity against human LS174T cells xenografted in BALB/C mouse assessed as tumor volume inhibition at 75 mg/kg, bid administered for 10 days measured twice per week; conditions: 240 h, read-out: TGI
LS174T [23] = assay: Antitumor activity against human LS174T cells xenografted in BALB/C mouse assessed as tumor volume inhibition at 18.75 mg/kg, bid administered for 10 days measured twice per week; type: functional; conditions: 240 h, read-out: TGI; summary of the method: as §1
LS174T [24] = assay: Antitumor activity against human LS174T cells xenografted in BALB/C mouse assessed as tumor volume inhibition at 37.5 mg/kg, bid administered for 10 days measured twice per week; type: functional; conditions: 240 h, read-out: TGI; summary of the method: as §1
LS174T [25] = assay: Potency index, ratio of GDC-0449 IC50 to compound IC50 for human LS174T cells; type: functional
PC-3 = assay: Potency index, ratio of GDC-0449 IC50 to compound IC50 for human PC3 cells; type: functional
BXPC-3 = assay: Potency index, ratio of GDC-0449 IC50 to compound IC50 for human BxPC3 cells; type: functional

Work on `Cc1ccc(CN2CCOCC2)cc1NC(=O)c1ccc(Nc2ncc(F)c(-c3ccc(OC(F)(F)F)cc3)n2)cc1` yielded an inhibition in vivo at 75 mg/kg (LS174T [1]) of 14.4%, an IC50 [2] of 0.00103 µM and a Cmax [3] of 1010 ng/mL. It also gave a Cmax [4] of 494 ng/mL, an AUC(0-t) [5] of 2030 ng·h/mL and an AUC(0-t) [6] of 4720 ng·h/mL. For the same compound, the Vd [7] was 4.67 L/kg, the “Vd(app)” value (Rattus norvegicus) was 12.03324 L/kg and the clearance [8] was 7.75 mL/min/kg. The CL/F [9] was 15.5 mL/min/kg, the MRT last [10] was 4.85 h and the MRT last [11] was 7.42 h. For the same compound, the half-life [12] was 6.98 h, the half-life [13] was 9.08 h and the bioavailability [14] was 37.2%. The IC50 (LS174T [15]) was 9.1 µM, the IC50 [16] was 11.6 µM and the IC50 [17] was 14.5 µM. The inhibition in vivo at 18.75 mg/kg (LS174T [18]) was 18.4%, the inhibition in vivo at 37.5 mg/kg (LS174T [19]) was 17.3% and the Activity (Mus musculus [20]) was “Non-toxic”. The Activity (Mus musculus [21]) was “Non-toxic”, the inhibition in vivo at 75 mg/kg (LS174T [22]) was 33.1% and the inhibition in vivo at 18.75 mg/kg (LS174T [23]) was 34%. For the same compound, the inhibition in vivo at 37.5 mg/kg (LS174T [24]) was 34.9%, the Ratio IC50 (LS174T [25]) was 5 and the Ratio IC50 (PC-3) was 5.8. The “Ratio IC50” value (BXPC-3) was 3.
